Assay outcomes: PubChem, several laboratories
NALP1 inh – inhibitors of NALP1 inflammasome in yeast | S. cerevisiae NALP1/ASC/caspase-1 growth, X-gal OD620, 72 h | inhibition, % at 10 µM | hit rate 0.61% among 280,000 | AID 2071; in the data active means inhibition mostly above about 24%, no sharp cut-off; inactive means mostly below about 32%
MC4R ag barr – human MC4R agonism via beta-arrestin. U2OS MC4R beta-arrestin complementation, luminescence; percent of melanotan II response, DMSO zero. activation, % at 8.9 µM. hit rate 0.98% among 360,000. AID 540308;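 active means activation above a per-plate cutoff, the mean activation of sample wells on that plate plus 3 SD, cut at about 8% in these data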
MC4R antagonist – antagonists of human melanocortin 4 receptor (MC4R) | P32245 | MC4R-expressing cells, MTII-stimulated cAMP, LANCE TR-FRET | inhibition, % at 6.5 µM | hit rate 0.48% among 360,000 | AID 540295;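 active means inhibition above its plate's cutoff, the mean of tested wells on that plate plus 3 SD, cut at about 29% in these data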;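 further: 0% = Melanotan II alone and 100% = Melanotan II plus saturating MCL0020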
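Material: human MC4R-expressing U2OS cells. Probe or stimulus: Melanotan II challenge. Dosing: 6.5 µM single dose. Times: 30-min compound, 1-h challenge, 1-h detection, room temperature. Technique: TR-FRET with Eu-cAMP and labeled anti-cAMP, 671 nm. Replication: singlicate.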
TbMetRS inhib – blocks T. brucei methionyl-tRNA synthetase activity | purified T. brucei MetRS, ATP depletion, Kinase-Glo luminescence | inhibition, % at 11.9 µM | hit rate 0.4% among 360,000 | AID 624268;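 active means inhibition above a per-plate cutoff of the control wells' mean inhibition plus 3 SD, cut at about 5.5% in these data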;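 further: 0% = DMSO wells median and 100% = median of wells with control inhibitor compound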
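Material – parasite MetRS enzyme · Medium – HEPES-MgCl2-KCl buffer plus DTT, spermine, BSA, pyrophosphatase · Reagent – ATP, methionine and E. coli bulk tRNA substrates · Times – 15 min enzyme-compound preincubation, 2 h reaction, 10 min detection, 25 °C · Measured by – luminescence of leftover ATP · Evaluation – percent inhibition relative to median high and low control wells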
NLRP3 yeast inh – inhibitors of NALP3 inflammasome in yeast; Yeast reconstituted NLRP3/ASC/caspase-1, beta-gal luminescence, 24 h; inhibition, % at 10 µM; hit rate 0.39% among 330,000; AID 2825;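 active means inhibition of 50% or more; inactive means inhibition below 50%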;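 further: plate controls were induced DMSO wells for no effect and uninduced yeast grown without galactose for full effect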
A1 inh – inhibitors of the anti-apoptotic protein A1, read as caspase activation; MEF A1-2A-BIM cells, Caspase-Glo 3/7 luminescence, 3 h; percent of clofoctol response, vehicle zero; AID 2462; hit rate 0.066% among 330,000; caspase activation, % (test concentration not listed);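 active means over half of replicate activation scores above 10%, or exactly half above 10 with the replicate mean above 10; inconclusive means replicate mean below 10 yet half the replicates above 10; inactive means over half of replicates below 10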
U2OS cAMP counter – U2OS forskolin cAMP inhibition counter-screen. hit rate 26% among 1,600. inhibition, % at 6.5 µM. parental U2OS, LANCE TR-FRET. shares compounds with MC4R antagonist;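 active means mean inhibition over triplicates above the low-control well mean plus 3 SD, set per campaign, cut at about 13% in these data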;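 further: signal is single emission at 671 nm which falls as cellular cAMP rises; 0% = forskolin-stimulated wells and 100% = buffer without forskolin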
MC4R cAMP antag – human MC4R cAMP antagonism confirmation. AID 602195. hit rate 27% among 1,600. shares compounds with MC4R antagonist. MC4R-expressing cells, MTII-stimulated cAMP, TR-FRET. inhibition, % at 6.5 µM; in the data active means inhibition above about 29%;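 further: 0% = agonist stimulated wells alone and 100% = agonist stimulated wells plus saturating reference antagonist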
MC4R barr ag – human MC4R beta-arrestin agonism confirmation. AID 602192. hit rate 31% among 2,400. U2OS MC4R beta-arrestin recruitment, luminescence; scaled DMSO 0%, Melanotan II 100%. shares compounds with MC4R ag barr. activation, % at 8.9 µM;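 active means mean activation across replicates above the hit cutoff set in the earlier primary screen, cut at about 8% in these data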
MOR-DOR barr ag – OPRM1-OPRD1 heterodimer agonism counter-screen; U2OS PathHunter beta-arrestin, beta-gal luminescence; percent of deltorphin B response, DMSO zero; activation, % at 9.2 µM; AID 602194; shares compounds with MC4R ag barr; hit rate 5.8% among 2,400;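 active means mean activation across replicates exceeds the hit threshold derived in the earlier primary screen, cut at about 18% in these data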;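 further: 100% = deltorphin B at 0.9 µM final and 0% = DMSO alone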
Target sequence (P35372 whole entry, looked up): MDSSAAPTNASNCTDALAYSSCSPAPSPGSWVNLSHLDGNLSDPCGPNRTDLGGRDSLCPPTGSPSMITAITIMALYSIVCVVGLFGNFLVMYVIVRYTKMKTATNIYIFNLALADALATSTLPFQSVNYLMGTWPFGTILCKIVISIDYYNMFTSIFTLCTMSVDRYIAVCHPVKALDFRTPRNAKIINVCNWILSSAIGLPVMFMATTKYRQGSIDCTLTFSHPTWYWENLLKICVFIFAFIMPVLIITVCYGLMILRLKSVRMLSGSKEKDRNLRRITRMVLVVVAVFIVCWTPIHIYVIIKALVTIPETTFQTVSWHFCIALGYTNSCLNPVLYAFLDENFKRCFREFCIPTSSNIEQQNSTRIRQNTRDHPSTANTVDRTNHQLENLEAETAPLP
Target sequence (P41143 whole entry, looked up): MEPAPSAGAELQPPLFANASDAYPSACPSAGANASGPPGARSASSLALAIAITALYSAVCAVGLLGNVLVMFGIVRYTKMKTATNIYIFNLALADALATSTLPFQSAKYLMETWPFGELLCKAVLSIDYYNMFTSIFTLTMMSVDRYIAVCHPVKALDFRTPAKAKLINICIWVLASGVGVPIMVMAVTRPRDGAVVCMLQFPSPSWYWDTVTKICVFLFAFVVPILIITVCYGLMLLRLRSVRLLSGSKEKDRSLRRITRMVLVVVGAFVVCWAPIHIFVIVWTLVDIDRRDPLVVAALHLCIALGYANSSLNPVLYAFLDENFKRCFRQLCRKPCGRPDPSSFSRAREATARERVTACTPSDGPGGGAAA
TbMetRS confirm – confirmation of Trypanosoma brucei MetRS inhibitors | shares compounds with TbMetRS inhib | T. brucei MetRS enzyme, luminescence (ATP depletion) | inhibition, % at 11.9 µM | hit rate 93% among 1,400; in the data active means inhibition above about 7%
Jurkat tox – Jurkat T cell cytotoxicity for MetRS hits | shares compounds with TbMetRS inhib | Jurkat cells viability, ATP luminescence | inhibition, % at 8.3 µM | hit rate 12% among 1,400; in the data active means inhibition above about 15%;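 further: 0% = vehicle and 100% = reference inhibitor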
TbMetRS FP orth – T. brucei MetRS inhibition, orthogonal assay | purified T. brucei MetRS, fluorescence polarization | AID 651607 | hit rate 44% among 1,400 | inhibition, % at 11.9 µM | shares compounds with TbMetRS inhib; in the data active means inhibition above about 17%;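 further: 0% = vehicle wells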
* hit, by the source's call; ? = inconclusive; . = no result given. Sampled rows, rich in hits. Any-hit rate of the full collection: about 2.5%.

SMILES	NALP1 inh	MC4R ag barr	MC4R antagonist	TbMetRS inhib	NLRP3 yeast inh	A1 inh	U2OS cAMP counter	MC4R cAMP antag	MC4R barr ag	MOR-DOR barr ag	others
COc1ccc(/C=C(/NC(=O)c2ccc(OC)cc2)C(=O)NCCc2c[nH]c3ccccc23)cc1	32	-2	4	0	-1	1	.	.	.	.
C=CCn1c(=NC(=O)c2sc3ccccc3c2Cl)sc2cc(S(N)(=O)=O)ccc21	32	16*	33*	-1	10	0	4	20	8	2
COc1ccc(-c2cnc3c(NC(C)=O)cc(-c4cccc(NS(C)(=O)=O)c4)cn23)cc1OC	.	3	2	0	.	.	.	.	.	.
Cn1c(SCC(=O)Nc2cccc(C(=O)O)c2)nnc1-c1cc2cc(Br)ccc2o1	-6	5	-2	0	13	0	.	.	.	.
Cc1cccc(C)c1-n1cccc1/C=C1\SC(=S)N(c2cccc(C(=O)O)c2)C1=O	17	20*	37*	0	29	1	-3	-14	20*	2
COc1ccc(Cl)cc1C(=O)NNC(=O)COC(=O)CCN=C1NS(=O)(=O)c2ccccc21	.	-8	11	0	45	0	.	.	.	.
COc1ccc(N2CC(O)=C(c3nc(-c4ccc(F)cc4)cs3)C2=N)cc1OC	0	-1	11	0	8	0	.	.	.	.
CC(O)CC(=O)OC[C@]12CC[C@H]3[C@@](C)(CC[C@H]4C(C)(C)CCC[C@]34C)[C@@H]1CC(C1=CC(=O)OC1O)O2 (stereo partly drawn)	.	16*	33*	0	.	.	0	23	24*	16
CCCCOc1cccc(OCC(=O)Nc2nc3ccccc3[nH]2)c1	7	7	33*	36*	29	0	-9	-23	.	.	TbMetRS confirm=48*;Jurkat tox=1;TbMetRS FP orth=14
COc1ccc(C(=O)N/C(=C\c2ccc3c(c2)OCO3)C(=O)NCCc2nc3ccccc3[nH]2)cc1	22	0	29*	6.9*	-4	-3	3	-2	.	.	TbMetRS confirm=11*;Jurkat tox=1;TbMetRS FP orth=7
COc1ccc(S(=O)(=O)Nc2ccc3c(c2)C(=O)N([C@H](C)CO)C[C@H](C)[C@@H](CN(C)S(C)(=O)=O)O3)cc1	.	0	1	-2	-8	0	.	.	.	.
C#CC(C)(O)C1CC(CC(=O)O)C1(C)C (stereo not drawn)	.	-1	3	0	.	.	.	.	.	.
CCC(NC(=O)CNC(=O)c1ccc2c(c1)OCO2)c1ccc(Br)cc1 (stereo not drawn)	.	-1	-4	2	21	.	.	.	.	.
CC(=O)NC(Cc1ccccc1)C(=O)OCC(=O)c1ccc(Cl)cc1 (stereo not drawn)	17	0	5	-1	-8	0	.	.	.	.
O=C(COC(=O)c1ccc(S(=O)(=O)N2CCCCC2)cc1)NCc1ccccc1	.	0	1	0	14	-2	.	.	.	.
CCCCNc1c(-c2cccc(-c3cc(C(C)=O)cs3)c2)nc2cc(C)ccn12	.	11*	36*	-1	32	-2	1	9	9.5*	6
CC1=NNC(=O)/C1=C\c1cn(-c2ccccc2)nc1-c1ccc(Cl)cc1	38	17*	31*	-1	34	41*	2	14	33*	6
c1ccc(-c2cc(-c3nn4c(-c5ccco5)nnc4s3)c3ccccc3n2)cc1	5	9.7*	10	-1	14	.	.	.	6	3
COc1ccc2[nH]c(C(=O)Nc3ccc(F)cc3Br)cc2c1	2	26*	29*	-1	-1	4	21*	20	1	5
O=C(c1ccc(COc2ccc(Br)cc2)o1)N1N=C(C(F)F)CC1(O)C(F)F (stereo not drawn)	7	11*	7	0	5	0	.	.	22*	14
OCC1OC(n2cnc3c(/C=C(\O)c4ccccc4)ncnc32)C(O)C1O (stereo not drawn)	.	-1	-1	0	.	.	.	.	.	.
CCOc1cc(N2CCOCC2)c(OCC)cc1NC(=O)COc1ncnc2ccccc12	-2	-3	4	1	-3	-2	.	.	.	.
COc1ccc(-c2oc3ccc(N4CCOCC4)cc3c2C#CC2(O)CCCCC2)cc1	.	19*	33*	0	0	0	6	20	15*	5
CCOC(=O)[C@]12CCC=C1N(Cc1ccc(Cl)cc1Cl)C(=O)[C@H](CC(=O)NCCCN1CCCC1=O)C2	.	.	.	-1	.	.	.	.	.	.
CC(=O)n1cc(N(C(=O)CCl)c2ccc(Cl)cc2)c2ccccc21	7	13*	42*	0	26	3	-17	52*	6	51*
CCOC(=O)c1cc(-c2csc(N/N=C/c3ccccc3Cl)n2)on1	-2	22*	40*	-1	20	1	14*	71*	13*	5
Cc1cc(C)c(C#N)c(SCC(=O)Nc2cccc(S(=O)(=O)N3CCCC3)c2)n1	.	10.0*	32*	0	19	.	45*	82*	-1	4
Cn1c(SCC(=O)Nc2cccc(Br)c2)nnc1-c1cc2ccccc2o1	33	11*	3	0	15	.	.	.	2	1
O=C(Nc1ccc(Nc2ccccc2)cc1)C1CC1	.	-2	-5	0	34	0	.	.	.	.
Nc1c(S(=O)(=O)c2ccccc2)c2nc3ccccc3nc2n1/N=C/c1cccc(O)c1	10	17*	35*	-1	-1	2	2	13	10*	8
